Bioassay records (PubChem BioAssay)
Hits are enriched below; roughly 3.7% of the tested compounds scored in any of these assays.
ERAP1 inh: blocks human ERAP1 aminopeptidase activity; Q9NZ08; recombinant ERAP1, Leu-AMC fluorescence, 60 min; inhibition, % at 10.7 µM; 340,000 compounds, 0.15% hits;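 active = mean replicate inhibition of at least 30%, or all replicates individually reaching that 30% level; inactive = mean below 30% and not every replicate reaching it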;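 also: 0% = neutral control wells and 100% = L-leucinethiol positive control wells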
F508del corr: correctors of CFTR F508del function in bronchial epithelial cells; CFBE cells, YFP halide quenching; stimulated with forskolin plus potentiator P3; % fluorescence drop versus neutral controls; activity (quench increase), % at 7.58 µM; 350,000 compounds, 0.36% hits; AID 720511;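 active = mean added fluorescence quench of at least 8% versus neutral control, with both replicates also reaching 8%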;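 also: cells transiently co-express mutant CFTR-F508del with the halide-sensitive YFP; corrector assay measuring rescue of mutant channel to the surface after 24 h compound exposure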
E-sel inducer: E-selectin induction on HUVECs; P16581; HUVEC E-selectin immunofluorescence imaging; normalized: neutral wells 0, TNF-alpha wells 100; activation, % at 7.58 µM; 260,000 compounds, 0.37% hits; AID 686992;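 active = mean E-selectin-positive cell signal at least 10% of the positive control, reached in at least 60% of replicates, without over 20% cell loss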
Target sequence (P16581 whole entry, looked up): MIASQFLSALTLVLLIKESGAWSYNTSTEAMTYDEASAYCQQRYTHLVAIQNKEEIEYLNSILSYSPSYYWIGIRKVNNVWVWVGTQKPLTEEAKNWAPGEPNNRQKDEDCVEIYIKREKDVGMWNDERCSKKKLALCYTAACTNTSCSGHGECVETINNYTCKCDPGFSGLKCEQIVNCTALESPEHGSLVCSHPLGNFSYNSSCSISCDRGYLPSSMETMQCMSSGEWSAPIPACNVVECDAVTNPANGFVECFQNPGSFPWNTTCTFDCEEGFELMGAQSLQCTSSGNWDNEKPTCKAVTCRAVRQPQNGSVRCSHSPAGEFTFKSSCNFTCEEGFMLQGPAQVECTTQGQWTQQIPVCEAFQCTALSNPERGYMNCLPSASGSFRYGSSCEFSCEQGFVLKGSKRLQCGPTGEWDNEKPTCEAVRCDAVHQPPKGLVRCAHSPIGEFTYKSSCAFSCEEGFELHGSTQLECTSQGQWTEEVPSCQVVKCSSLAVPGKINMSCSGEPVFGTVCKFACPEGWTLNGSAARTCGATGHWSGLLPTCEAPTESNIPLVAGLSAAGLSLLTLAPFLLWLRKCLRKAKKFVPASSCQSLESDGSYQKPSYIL
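System: HUVEC, human umbilical vein endothelial cells; quantity: 3,000 cells/well; buffer or medium: EGM-2 medium, gelatin-coated wells; dosing: single-point compound dose; detection: immunofluorescence imaging; evaluation: % PE-positive cells; benchmarks: TNF-alpha, DMSO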
DENV2 CPE rescue: protects cells from dengue virus 2 cytopathic effect | DENV2-infected cells, cytopathic effect rescue, plate reader | CPE inhibition, % at 9.99 µM | 350,000 compounds, 1.7% hits | AID 651640; in the data active = CPE inhibition above about 20%, passing the limit was not always enough; tested in BHK-21 cells;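 also: 0% = median of neutral control wells and 100% = median of positive control wells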
FGF22 binding: shifts melting point of recombinant human FGF22. activity (Tm shift, normalised), % at 9.99 µM. Q9HCT0. recombinant FGF22 thermal shift, SYPRO orange fluorescence; percent of sucrose octasulfate shift, DMSO zero. 340,000 compounds, 1.5% hits;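 active = mean Tm shift, scaled 0 neutral to 100 positive control, at about 1.3% or above, every replicate too, limit read from the data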
Active calls of the source: *.

For O=C(N[C@@H]1CC[C@@H](CCNS(=O)(=O)c2cccc(Cl)c2)O[C@H]1CO)c1ccccc1 the results were ERAP1 inh 1, F508del corr -3, E-sel inducer -2, DENV2 CPE rescue 77* and FGF22 binding 0.
`CC(=O)Nc1cccc(C(=O)OCC(=O)NC(=O)NC2CCCC2)c1` gave ERAP1 inh -1, F508del corr 5, E-sel inducer 6, DENV2 CPE rescue -4 and FGF22 binding 0.
C[C@H](CO)N1C[C@H](C)[C@@H](CN(C)Cc2ccncc2)OCCCC[C@H](C)Oc2ccc(NC(=O)Nc3ccc(F)cc3)cc2C1=O was read as F508del corr 3, E-sel inducer 0, DENV2 CPE rescue -1 and FGF22 binding 0.
Screening COc1cccc(CN2CCNC(=O)C2CC(=O)O)c1OC (stereo unspecified) returned ERAP1 inh 7, F508del corr -5, E-sel inducer 4, DENV2 CPE rescue 12 and FGF22 binding 0.
CCCCn1c(N)c(N(CCOC)C(=O)c2cnc(C)cn2)c(=O)[nH]c1=O was read as ERAP1 inh 49*, F508del corr 2, DENV2 CPE rescue -11 and FGF22 binding 0.
`CN(C)C(=O)[C@@H]1[C@@H](CO)[C@@H]2Cn3c(ccc(-c4cncnc4)c3=O)[C@H]1N2C(=O)NC1CCCC1` gave E-sel inducer 0.
Screening C[C@H](CO)N1C[C@H](C)[C@H](CN(C)C(=O)Nc2ccccc2)Oc2ccc(NC(=O)Nc3cccc4ccccc34)cc2CC1=O returned ERAP1 inh -1, F508del corr 2, E-sel inducer 0, DENV2 CPE rescue -4 and FGF22 binding 0.
Screening COC(=O)C1(CC2CC(c3ccccc3)=NO2)CCN(C(=O)OC(C)(C)C)CC1 (stereo unspecified) returned F508del corr 3, E-sel inducer 0, DENV2 CPE rescue -1 and FGF22 binding -1.
Screening CC(=O)Nc1ccc(NC(=O)C2Cc3c(-c4cccc(NC(C)=O)c4)ccnc3O2)cc1 (stereo unspecified) returned ERAP1 inh 1, F508del corr 2, E-sel inducer 0, DENV2 CPE rescue inconclusive and FGF22 binding 0.
Screening CC(=O)N1CCCCN2[C@@H](CO)[C@H](c3ccc(C#Cc4ccccc4F)cc3)[C@@H]2C1 returned ERAP1 inh 0, F508del corr 1, E-sel inducer 1, DENV2 CPE rescue 23* and FGF22 binding 0.
`C/C=C/c1ccc([C@@H]2[C@H](C#N)N(C(=O)NC3CCCCC3)[C@H]2CO)cc1` gave ERAP1 inh 7, F508del corr -2, E-sel inducer 0, DENV2 CPE rescue 77* and FGF22 binding 1.
Screening COc1ccc(S(=O)(=O)N(C)C[C@H]2OCCCC[C@@H](C)Oc3ccc(NC(=O)Nc4cccc5ccccc45)cc3C(=O)N([C@@H](C)CO)C[C@H]2C)cc1 returned ERAP1 inh -5, F508del corr 1, E-sel inducer 0, DENV2 CPE rescue -8 and FGF22 binding 1.5*.
O=C(c1cccc(Br)c1)N1CCN(c2cnn(-c3ccccc3)c(=O)c2Cl)CC1 was read as ERAP1 inh -2, F508del corr 3, E-sel inducer -1, DENV2 CPE rescue -3 and FGF22 binding 0.
Screening OCCNCCCCOc1cccc(Br)c1 returned ERAP1 inh 0, F508del corr 0, DENV2 CPE rescue 39* and FGF22 binding 0.
CCS(=O)(=O)Nc1ccc2c(c1)C(=O)N(C)[C@H]1CC[C@H](CC(=O)NC)O[C@H]1CO2 was read as ERAP1 inh -1, F508del corr -3, E-sel inducer 0 and DENV2 CPE rescue 0.
`CC(C)C1C(=O)N(Cc2cn(Cc3ccco3)nn2)CCS(=O)(=O)N1Cc1ccc(-c2cccc(N(C)C)c2)cc1` (stereo unspecified) gave ERAP1 inh 4, F508del corr 1, E-sel inducer 0, DENV2 CPE rescue -2 and FGF22 binding 1.
`C[C@@H]1CN([C@H](C)CO)C(=O)c2cccc(NS(=O)(=O)c3cn(C)cn3)c2O[C@H]1CN(C)Cc1ccncc1` gave ERAP1 inh 1, F508del corr 0, E-sel inducer 2, DENV2 CPE rescue 17 and FGF22 binding 0.
For Cn1cc([C@]2(O)C(=O)Nc3ccccc32)c2ccccc21 the results were ERAP1 inh 1, F508del corr 1, E-sel inducer 0, DENV2 CPE rescue 31* and FGF22 binding 0.
Screening O=C(CSc1ncn[nH]1)NN(c1ccccc1)c1ccccc1 returned ERAP1 inh -2, F508del corr -2, DENV2 CPE rescue 12 and FGF22 binding 44*.
CN(C)C(CNC(=O)c1ccco1)c1cccs1 (stereo unspecified) was read as ERAP1 inh -1, F508del corr 0, DENV2 CPE rescue inconclusive and FGF22 binding 0.
Screening C[C@H](CO)N1C[C@H](C)[C@H](CN(C)Cc2ccc(C(=O)Nc3ccccc3N)cc2)Oc2c(NC(=O)Nc3ccc(F)cc3)cccc2C1=O returned ERAP1 inh 0, F508del corr 0, E-sel inducer -15, DENV2 CPE rescue 36* and FGF22 binding 0.
For N#Cc1c(N)n(C2OC(CO)C(O)C2O)c2ncnc(N)c12 (stereo unspecified) the results were ERAP1 inh 1, F508del corr -3, E-sel inducer 2, DENV2 CPE rescue 6 and FGF22 binding 43*.
Screening C[C@H]1CCCCO[C@@H](CN(C)Cc2ccc(C(=O)O)cc2)[C@@H](C)CN([C@@H](C)CO)C(=O)c2cc(NC(=O)c3ccccc3)ccc2O1 returned ERAP1 inh 3, F508del corr 0, E-sel inducer 0, DENV2 CPE rescue -7 and FGF22 binding 0.
For CCc1nnc(NC(=O)CSc2nnc(-c3ccc(NS(=O)(=O)c4ccccc4)cc3)o2)s1 the results were ERAP1 inh -5, F508del corr -2, DENV2 CPE rescue 26* and FGF22 binding -1.
Screening CCOc1ccc2[nH]c(C)c(CN3CCOCC3)c(=O)c2c1 returned ERAP1 inh 1, F508del corr -1, DENV2 CPE rescue 11 and FGF22 binding 0.
`CN1C(=O)c2cc(NC(=O)C3CCC3)ccc2OC[C@H]2O[C@@H](CC(=O)NCCc3ccncc3)CC[C@H]21` gave ERAP1 inh -2, F508del corr 0, E-sel inducer 0 and DENV2 CPE rescue 21*.
For CCOC(=O)c1ccc(S(=O)(=O)N2CCN(C(=O)CSc3nc4ccccc4o3)CC2)cc1 the results were ERAP1 inh 0, E-sel inducer 1, DENV2 CPE rescue 29* and FGF22 binding 0.
For Cc1ccc(CNC(=O)C2CCC(=O)N2Cc2ccc(F)cc2)cc1 (stereo unspecified) the results were ERAP1 inh -2, E-sel inducer 1, DENV2 CPE rescue -1 and FGF22 binding 0.
For CNC(=O)CSc1nnc(-c2ccc3c(c2)OCO3)n1C the results were ERAP1 inh 1, F508del corr -4, E-sel inducer 3, DENV2 CPE rescue 10 and FGF22 binding 43*.
